Laboratory results reported in ChEMBL document CHEMBL2390929, “New nitric oxide donating 1,2,4-triazole/oxime hybrids: synthesis, investigation of anti-inflammatory, ulceroginic liability and antiproliferative activities” (Bioorg Med Chem, 2013).

Assays:
NCI-H226 = experiment: Cytotoxicity against human NCI-H226 cells assessed as cell growth at 10^-5 M after 48 hrs by SRB assay; assay type: functional; details: NCI-H226, 48 h, read-out: Activity
Summary of the method: (§1)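 NCI 60-cell-line primary one-dose screen across nine tumour subpanels. Compound added at a single concentration of 10^-5 M and cultures incubated 48 h. Endpoint was sulforhodamine B protein staining read spectrophotometrically, with growth expressed as percent of untreated control cells.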

U-251 = experiment: Cytotoxicity against human U251 cells assessed as cell growth at 10^-5 M after 48 hrs by SRB assay; assay type: functional; details: U-251, 48 h, read-out: Activity
Summary of the method: (§2)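 NCI-60 one-dose screen across nine tumour subpanels. Each agent added once at 10^-5 M, cultures incubated 48 h. Endpoint is sulforhodamine B protein staining read spectrophotometrically. Output is percent growth of treated cells relative to untreated controls.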

T47D = experiment: Cytotoxicity against human T47D cells assessed as cell growth at 10^-5 M after 48 hrs by SRB assay; assay type: functional; details: read-out: Activity; summary of the method: as §2
HOP-92 = experiment: Cytotoxicity against human HOP92 cells assessed as cell growth at 10^-5 M after 48 hrs by SRB assay; assay type: functional; details: HOP-92, 48 h, read-out: Activity; summary of the method: as §1
UACC-62 = experiment: Cytotoxicity against human UACC62 cells assessed as cell growth at 10^-5 M after 48 hrs by SRB assay; assay type: functional; details: UACC-62, 48 h, read-out: Activity; summary of the method: as §2
OVCAR-8 = experiment: Cytotoxicity against human OVCAR8 cells assessed as cell growth at 10^-5 M after 48 hrs by SRB assay; assay type: functional; details: OVCAR-8, 48 h, read-out: Activity; summary of the method: as §1
SNB-19 = experiment: Cytotoxicity against human SNB19 cells assessed as cell growth at 10^-5 M after 48 hrs by SRB assay; assay type: functional; details: SNB-19, 48 h, read-out: Activity; summary of the method: as §2
Rattus norvegicus [1] = experiment: Antiinflammatory activity in albino rat assessed as inhibition of carrageenan-induced paw edema at 0.28 mmol/kg, po after 4 hrs relative to control; assay type: functional
Summary of the method: (§3)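 Adult male albino rats (120–140 g), four per group, fasted 24 h with water allowed. Test agent suspended in 0.5% w/v aqueous CMC and given orally at 0.28 mmol/kg; controls received CMC alone. After 30 min, 0.1 mL fresh 1% carrageenan in saline was injected subplantar into the right hind paw and saline into the left. Paw thickness was measured by Vernier caliper; % inhibition = [(VR−VL)control − (VR−VL)treated]/(VR−VL)control ×100. Mean ± SEM, one-way ANOVA.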

KM12 = experiment: Cytotoxicity against human KM12 cells assessed as cell growth at 10^-5 M after 48 hrs by SRB assay; assay type: functional; details: KM12, 48 h, read-out: Activity; summary of the method: as §1
CCRF-CEM = experiment: Cytotoxicity against human CCRF-CEM cells assessed as cell growth at 10^-5 M after 48 hrs by SRB assay; assay type: functional; details: read-out: Activity; summary of the method: as §1
K562 = experiment: Cytotoxicity against human K562 cells assessed as cell growth at 10^-5 M after 48 hrs by SRB assay; assay type: functional; details: K562, 48 h, read-out: Activity; summary of the method: as §1
[2] = Induction of nitric oxide release in phosphate buffer at pH 7.4 at 0.1 mM after 3 hrs by Griess method in presence of 0.5 mM of N-acetylcysteine; assay type: physicochemical; details: pH 7.4, 3 h, 100 µM
Summary of the method: (§4)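 Compound in DMF diluted to final 10^-4 M in 1:1 50 mM phosphate buffer pH 7.4/MeOH with 5×10^-4 M N-acetylcysteine, 37 °C. Aliquot mixed with Griess reagent, 10 min at room temperature, A546 read. Nitrite quantified against sodium nitrite standards (10–80 nmol/mL); NO expressed as mol/mol. n = 4 reaction mixtures per compound.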

SK-MEL-28 = experiment: Cytotoxicity against human SK-MEL-28 cells assessed as cell growth at 10^-5 M after 48 hrs by SRB assay; assay type: functional; details: SK-MEL-28, 48 h, read-out: Activity; summary of the method: as §2
HCT-15 = experiment: Cytotoxicity against human HCT15 cells assessed as cell growth at 10^-5 M after 48 hrs by SRB assay; assay type: functional; details: HCT-15, 48 h, read-out: Activity; summary of the method: as §1
HL-60(TB) = experiment: Cytotoxicity against human HL-60(TB) cells assessed as cell growth at 10^-5 M after 48 hrs by SRB assay; assay type: functional; details: HL-60, 48 h, read-out: Activity
Summary of the method: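 NCI 60-cell-line one-dose screen: compound added to cultures at a single concentration of 10^-5 M, incubated 48 h. End point by sulforhodamine B protein staining, read spectrophotometrically. Value is percent growth of treated cells relative to untreated control cells.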

SW-620 = experiment: Cytotoxicity against human SW620 cells assessed as cell growth at 10^-5 M after 48 hrs by SRB assay; assay type: functional; details: SW-620, 48 h, read-out: Activity; summary of the method: as §2
[3] = Induction of nitric oxide release in phosphate buffer at pH 7.4 at 0.1 mM after 1 hr by Griess method in presence of 0.5 mM of N-acetylcysteine; assay type: physicochemical; details: pH 7.4, 1 h, 100 µM; summary of the method: as §4
RPMI-8226 = experiment: Cytotoxicity against human RPMI8226 cells assessed as cell growth at 10^-5 M after 48 hrs by SRB assay; assay type: functional; details: RPMI-8226, 48 h, read-out: Activity; summary of the method: as §1
Rattus norvegicus [4] = experiment: Antiinflammatory activity in albino rat assessed as inhibition of carrageenan-induced paw edema at 0.28 mmol/kg, po after 2 hrs relative to control; assay type: functional; summary of the method: as §3
NCI/ADR-RES = experiment: Cytotoxicity against human NCI/ADR-RES cells assessed as cell growth at 10^-5 M after 48 hrs by SRB assay; assay type: functional; details: read-out: Activity; summary of the method: as §1
HCT-116 = experiment: Cytotoxicity against human HCT116 cells assessed as cell growth at 10^-5 M after 48 hrs by SRB assay; assay type: functional; details: HCT-116, 48 h, read-out: Activity; summary of the method: as §1
UO-31 = experiment: Cytotoxicity against human UO31 cells assessed as cell growth at 10^-5 M after 48 hrs by SRB assay; assay type: functional; details: UO-31, 48 h, read-out: Activity; summary of the method: as §2
[5] = Cytotoxicity against human EKVX cells assessed as cell growth at 10^-5 M after 48 hrs by SRB assay; assay type: functional; details: read-out: Activity; summary of the method: as §1
ACHN = experiment: Cytotoxicity against human ACHN cells assessed as cell growth at 10^-5 M after 48 hrs by SRB assay; assay type: functional; details: read-out: Activity; summary of the method: as §1
HOP-62 = experiment: Cytotoxicity against human HOP62 cells assessed as cell growth at 10^-5 M after 48 hrs by SRB assay; assay type: functional; details: HOP-62, 48 h, read-out: Activity; summary of the method: as §1
OVCAR-5 = experiment: Cytotoxicity against human OVCAR5 cells assessed as cell growth at 10^-5 M after 48 hrs by SRB assay; assay type: functional; details: OVCAR-5, 48 h, read-out: Activity; summary of the method: as §1
PC-3 = experiment: Cytotoxicity against human PC3 cells assessed as cell growth at 10^-5 M after 48 hrs by SRB assay; assay type: functional; details: PC-3, 48 h, read-out: Activity; summary of the method: as §1
NCI-H460 = experiment: Cytotoxicity against human NCI-H460 cells assessed as cell growth at 10^-5 M after 48 hrs by SRB assay; assay type: functional; details: NCI-H460, 48 h, read-out: Activity; summary of the method: as §1
Rattus norvegicus [6] = experiment: Gastrointestinal toxicity in albino rat assessed as ulcer index at 0.28 mmol/kg, po (reference value: 0.60 +/- 0.05); assay type: organism-based; details: in vivo

With `CCn1c(SC/C(=N/O)c2ccccc2)nnc1-c1ccccc1` the growth at 10 µM (NCI-H226) was 108%, the growth at 10 µM (U-251) was 102% and the growth at 10 µM (T47D) was 120%. It also gave a growth at 10 µM (HOP-92) of 62.5%, a growth at 10 µM (UACC-62) of 86.2% and a growth at 10 µM (OVCAR-8) of 111%. The growth at 10 µM (SNB-19) was 99%, the inhibition in vivo at 280 µmol/kg (Rattus norvegicus [1]) was 73% and the growth at 10 µM (KM12) was 110%. The growth at 10 µM (CCRF-CEM) was 88.9%, the growth at 10 µM (K562) was 86% and the Activity [2] was 0.12 mol/mol. It also gave a growth at 10 µM (SK-MEL-28) of 106%, a growth at 10 µM (HCT-15) of 101% and a growth at 10 µM (HL-60(TB)) of 103%. It also gave a growth at 10 µM (SW-620) of 98.7%, an Activity [3] of 0.06 mol/mol and a growth at 10 µM (RPMI-8226) of 89.7%. For the same molecule, the inhibition in vivo at 280 µmol/kg (Rattus norvegicus [4]) was 69%, the growth at 10 µM (NCI/ADR-RES) was 103% and the growth at 10 µM (HCT-116) was 101%. The growth at 10 µM (UO-31) was 91.5%, the growth at 10 µM [5] was 90.6% and the growth at 10 µM (ACHN) was 105%. For the same molecule, the growth at 10 µM (HOP-62) was 111%, the growth at 10 µM (OVCAR-5) was 96.8% and the growth at 10 µM (PC-3) was 81.2%. It also gave a growth at 10 µM (NCI-H460) of 102% and a UI (Rattus norvegicus [6]) of 1.78.
Work on `C=CCn1c(SC/C(=N\O)c2ccccc2)nnc1-c1ccc(OC)c(OC)c1` yielded a growth at 10 µM (NCI-H226) of 103%, a growth at 10 µM (U-251) of 94.2% and a growth at 10 µM (T47D) of 90.4%. The growth at 10 µM (HOP-92) was 81.9%, the growth at 10 µM (UACC-62) was 99.9% and the growth at 10 µM (OVCAR-8) was 96.8%. The growth at 10 µM (SNB-19) was 99.5%, the inhibition in vivo at 280 µmol/kg (Rattus norvegicus [1]) was 78% and the growth at 10 µM (KM12) was 106%. For the same molecule, the growth at 10 µM (CCRF-CEM) was 98.3%, the growth at 10 µM (K562) was 90.8% and the Activity [2] was 0.17 mol/mol. The growth at 10 µM (SK-MEL-28) was 99%, the growth at 10 µM (HCT-15) was 99% and the growth at 10 µM (HL-60(TB)) was 72.3%. For the same molecule, the growth at 10 µM (SW-620) was 104%, the Activity [3] was 0.09 mol/mol and the growth at 10 µM (RPMI-8226) was 83.7%. For the same molecule, the inhibition in vivo at 280 µmol/kg (Rattus norvegicus [4]) was 57%, the growth at 10 µM (NCI/ADR-RES) was 93% and the growth at 10 µM (HCT-116) was 112%. It also gave a growth at 10 µM (UO-31) of 77.9%, a growth at 10 µM [5] of 101% and a growth at 10 µM (ACHN) of 97.8%. It also gave a growth at 10 µM (HOP-62) of 92.2%, a growth at 10 µM (OVCAR-5) of 107% and a growth at 10 µM (PC-3) of 96.5%. For the same molecule, the growth at 10 µM (NCI-H460) was 105% and the UI (Rattus norvegicus [6]) was 1.82.
`COc1cc(-c2nnc(SC/C(=N/O)c3ccccc3)n2-c2ccccc2)cc(OC)c1OC` showed a growth at 10 µM (NCI-H226) of 94.1%, a growth at 10 µM (U-251) of 94.1% and a growth at 10 µM (T47D) of 88.8%. It also gave a growth at 10 µM (HOP-92) of 81.2%, a growth at 10 µM (UACC-62) of 84% and a growth at 10 µM (OVCAR-8) of 98.3%. For the same molecule, the growth at 10 µM (SNB-19) was 95.2%, the inhibition in vivo at 280 µmol/kg (Rattus norvegicus [1]) was 76% and the growth at 10 µM (KM12) was 108%. It also gave a growth at 10 µM (CCRF-CEM) of 88.5%, a growth at 10 µM (K562) of 85.2% and an Activity [2] of 0.12 mol/mol. It also gave a growth at 10 µM (SK-MEL-28) of 90.3%, a growth at 10 µM (HCT-15) of 99.1% and a growth at 10 µM (HL-60(TB)) of 81.1%. For the same molecule, the growth at 10 µM (SW-620) was 114%, the Activity [3] was 0.07 mol/mol and the growth at 10 µM (RPMI-8226) was 73.6%. For the same molecule, the inhibition in vivo at 280 µmol/kg (Rattus norvegicus [4]) was 61%, the growth at 10 µM (NCI/ADR-RES) was 98.8% and the growth at 10 µM (HCT-116) was 92.7%. It also gave a growth at 10 µM (UO-31) of 69.5%, a growth at 10 µM [5] of 97.9% and a growth at 10 µM (ACHN) of 99.3%. The growth at 10 µM (HOP-62) was 101%, the growth at 10 µM (OVCAR-5) was 115% and the growth at 10 µM (PC-3) was 92.1%. For the same molecule, the growth at 10 µM (NCI-H460) was 110% and the UI (Rattus norvegicus [6]) was 5.52.
